Measurements of several laboratories.
Lines come from different studies, so protocols differ.
CECR2: Chromatin remodeling regulator CECR2 (CECR2, Homo sapiens, UniProt Q9BXF3)
SLC6A2: Sodium-dependent noradrenaline transporter (SLC6A2, Homo sapiens, UniProt P23975)

Structure (SMILES)	target	test	test system	setting	endpoint	result
Cc1cc2c(cc1N1C(=O)c3cccc4c(Cl)ccc(c34)C1=O)n(C)c(=O)n2C	CECR2	thermal stability, DSF	–	10 µM	ΔTm	3.5 °C
CC(C)(C)c1nc2c(s1)c1nc(N)ncc1c1ccc(NS(=O)(=O)c3c(F)cccc3F)c(F)c12	Mitotic checkpoint serine/threonine-protein kinase BUB1 beta (BUB1B, Homo sapiens, UniProt O60566)	enzyme activity, inhibitor, radiometric	–	1 µM	remaining activity	89%
CCN1CCN(Cc2ccc(NC(=O)c3ccc(C)c(Oc4ccnc5[nH]ccc45)c3)cc2C(F)(F)F)CC1	Serine/threonine-protein kinase 10 (STK10, Homo sapiens, UniProt O94804)	target engagement in cells, inhibitor, chemoproteomics	A-375	5 µM	inhibition	-138%
NS(=O)(=O)c1ccc(Nc2nc(-c3ccc(F)cc3)c3ccccc3n2)cc1	CECR2	binding, competition with immobilised ligand	–	1 µM	remaining binding	79%
C[S+]([O-])c1ccc(-c2nc(-c3ccncc3)c(-c3ccc(F)cc3)[nH]2)cc1 (centres unmarked)	CECR2	thermal stability, DSF	–	10 µM	ΔTm	0.89 °C
CCCOc1ccc(OC)c(F)c1C(=O)c1ccc(C(=O)N[C@@H]2CNC[C@H]2NC(=O)c2ccc3[nH]ncc3c2)cc1	cAMP-dependent protein kinase catalytic subunit PRKX (PRKX, Homo sapiens, UniProt P51817)	enzyme activity, inhibitor	–	0.75 µM	remaining activity	4%
CC(=O)N[C@H]1CSSC[C@@H](C(=O)N[C@H](Cc2c[nH]c3ccccc23)C(N)=O)NC(=O)[C@@H](Cc2ccccc2)NC(=O)[C@H](CCCNC(=N)N)NC1=O	Melanocortin receptor 4 (MC4R, Homo sapiens, UniProt P32245)	cAMP, agonist	HEK293	3 min	Emax	0%
Clc1ccc(C(c2ccc(Cl)cc2)c2nnnn2CCCCN2CCN(Cc3ccccc3)CC2)cc1	SLC6A2	transporter uptake, inhibitor	HEK293	1 µM	inhibition	79%
Nc1ncnc2occ(-c3ccc(NC(=O)Nc4cc(C(F)(F)F)ccc4F)cc3)c12	Peripheral plasma membrane protein CASK (CASK, Homo sapiens, UniProt O14936)	cell-free assay	–	20 µM	remaining signal	56%
Cc1ccc(C(=O)Nc2ccc(CN3CCN(C)CC3)c(C(F)(F)F)c2)cc1C#Cc1cnc2cccnn12	Serine/threonine-protein kinase WNK4 (WNK4, Homo sapiens, UniProt Q96J92)	enzyme activity, inhibitor	–	23.5 nM	remaining activity	93%
Clc1ccc(C(c2ccccc2)c2nnnn2CCCN2CCC(CCc3ccccc3)CC2)cc1 (centres unmarked)	SLC6A2	transporter uptake, inhibitor	HEK293	1 µM	inhibition	50.1%
Oc1ccc(-c2nc(-c3ccncc3)c(-c3ccc(F)cc3)[nH]2)cc1	CECR2	thermal stability, DSF	–	10 µM	ΔTm	1.3 °C
Fc1ccc(C(c2ccc(F)cc2)c2nnnn2CCCCN2CCN(Cc3ccccc3)CC2)cc1	SLC6A2	transporter uptake, inhibitor	HEK293	1 µM	inhibition	95%
CNC(=O)c1cc(Oc2ccc(NC(=O)Nc3ccc(Cl)c(C(F)(F)F)c3)cc2)ccn1	Serine/threonine-protein kinase Chk2 (CHEK2, Homo sapiens, UniProt O96017, I157T)	enzyme activity, inhibitor	–	10 µM	inhibition	-1%
